Experimental data gathered from unrelated publications.
Compare with care: the assays were run in different laboratories.
PIK3CA H1047Y: Phosphatidylinositol 4,5-bisphosphate 3-kinase catalytic subunit alpha isoform (PIK3CA, Homo sapiens, UniProt P42336, H1047Y)
PIK3CA I800L: Phosphatidylinositol 4,5-bisphosphate 3-kinase catalytic subunit alpha isoform (PIK3CA, Homo sapiens, UniProt P42336, I800L)
PIK3CA: Phosphatidylinositol 4,5-bisphosphate 3-kinase catalytic subunit alpha isoform (PIK3CA, Homo sapiens, UniProt P42336)
PIK3CA E545A: Phosphatidylinositol 4,5-bisphosphate 3-kinase catalytic subunit alpha isoform (PIK3CA, Homo sapiens, UniProt P42336, E545A)
PIK3CA M1043I: Phosphatidylinositol 4,5-bisphosphate 3-kinase catalytic subunit alpha isoform (PIK3CA, Homo sapiens, UniProt P42336, M1043I)
PIK3CA E545K: Phosphatidylinositol 4,5-bisphosphate 3-kinase catalytic subunit alpha isoform (PIK3CA, Homo sapiens, UniProt P42336, E545K)
PIK3CA H1047L: Phosphatidylinositol 4,5-bisphosphate 3-kinase catalytic subunit alpha isoform (PIK3CA, Homo sapiens, UniProt P42336, H1047L)
PIK3CA C420R: Phosphatidylinositol 4,5-bisphosphate 3-kinase catalytic subunit alpha isoform (PIK3CA, Homo sapiens, UniProt P42336, C420R)

CN(C)c1ncc(F)c(-c2cnn3ncccc23)n1
remaining binding (PIK3CA H1047Y; binding; 1 µM): 100%

CN1CCN(c2ccc(Nc3nccc(-c4ccccc4)n3)cc2C(F)(F)F)CC1
remaining binding (PIK3CA I800L; binding; 10 µM): 56%

C=CC(=O)N1CCC(C(=O)NCC(=O)N2CCN(c3nc(-c4cnc(N)nc4C(F)F)nc(N4CCOCC4)n3)CC2)CC1
remaining binding (Phosphatidylinositol 4,5-bisphosphate 3-kinase catalytic subunit alpha isoform (PIK3CA, Homo sapiens, UniProt P42336, E542K); binding, competition with immobilised ligand; 1 µM): 0%

N[C@H]1CCN(c2nccc(-c3cnn4ncccc34)n2)C1
remaining binding (PIK3CA H1047Y; binding; 1 µM): 56%

O=C(c1ccc(Nc2ncc(Cl)c(-c3cc4ccccc4s3)n2)cc1)N1CCC(N2CCCC2)CC1
remaining binding (PIK3CA H1047Y; binding, competition with immobilised ligand; 1 µM): 70%

c1ccc(N2CCN(Cc3nc4ccccc4[nH]3)CC2)nc1
remaining binding (PIK3CA; cell-free assay, competition with immobilised ligand; 1 µM): 100%

CN(c1nccc(-c2cnn3ncccc23)n1)C1CC1
remaining binding (PIK3CA E545A; binding; 1 µM): 100%

COc1cnc(Nc2cccc(S(N)(=O)=O)c2)nc1N1CCN(c2ccccc2)C(=O)C1
remaining binding (PIK3CA M1043I; binding, competition with immobilised ligand; 1 µM): 85%

COc1ncc2cc3ccccc3nc2c1C#N
remaining binding (PIK3CA E545K; cell-free assay, competition with immobilised ligand; 5 µM): 100%

C[C@@H](c1ccc(-n2cnc3c(N)ncnc32)cc1)N1CCc2nn(C)c(Cc3ccccc3)c2C1=O
remaining binding (PIK3CA H1047L; binding, competition with immobilised ligand; 0.1 µM): 63%

COc1cc(-c2cn(C3CCc4ccccc4N(CC(F)(F)F)C3=O)nn2)ccc1-n1ccc(C)n1 (stereo not drawn)
remaining binding (PIK3CA I800L; cell-free assay, competition with immobilised ligand; 1 µM): 76%

CN1CCN(c2ccc(Nc3nccc(-c4cccc([N+](=O)[O-])c4)n3)cc2C(F)(F)F)CC1
remaining binding (PIK3CA M1043I; binding; 10 µM): 35%

O=C1CCc2cc(Nc3cc(OC4CCOCC4)c([N+](=O)[O-])cc3Cl)ccc2N1
remaining binding (PIK3CA; cell-free assay, competition with immobilised ligand; 1 µM): 79%

Nc1ncc2c(n1)-c1c([nH]c3ccc(C#CC4CC4)cc13)CCCC2
remaining binding (PIK3CA E545A; binding, competition with immobilised ligand; 1 µM): 89%

CNC(=O)[C@@H]1CC[C@@H](n2c(-c3ccc4cnccc4c3)nc3ccc(C(=O)NCc4cccc(C(N)=O)c4)cc32)C1
remaining binding (PIK3CA H1047Y; binding, competition with immobilised ligand; 1 µM): 100%

CC1=C(C#N)C(c2ccc3c(c2)c(NC(=O)c2ccccc2C)nn3C)C(C#N)=C(C)N1
remaining binding (Phosphatidylinositol 4,5-bisphosphate 3-kinase catalytic subunit alpha isoform (PIK3CA, Homo sapiens, UniProt P42336, Q546K); cell-free assay, competition with immobilised ligand; 1 µM): 87%

CN(CCCC(F)(F)F)c1nccc(-c2cnn3ncccc23)n1
remaining binding (PIK3CA I800L; binding; 1 µM): 100%

O=C(NCCCN1CCOCC1)c1ccc(Nc2nccc(-c3cc4ccccc4s3)n2)cc1
remaining binding (PIK3CA C420R; binding, competition with immobilised ligand; 1 µM): 89%

O=C(Nc1c[nH]nc1C(=O)NC1CCNCC1)c1cc(F)cc(F)c1
remaining binding (PIK3CA; binding, competition with immobilised ligand; 1 µM): 100%

C[C@@H]1CCN(c2nccc(-c3cnn4ncccc34)n2)C1
remaining binding (PIK3CA M1043I; binding; 1 µM): 98%

CSc1cccnc1N1CCN(Cc2nc3ccccc3[nH]2)CC1
remaining binding (PIK3CA H1047L; cell-free assay, competition with immobilised ligand; 1 µM): 87%

O=C(c1ccc(Nc2nccc(-c3cc4ccccc4s3)n2)cc1)N1CCC(N2CCCC2)CC1
remaining binding (PIK3CA I800L; binding, competition with immobilised ligand; 1 µM): 100%

COc1ccnn2ncc(-c3ccnc(N(C)C)n3)c12
remaining binding (PIK3CA C420R; binding; 1 µM): 78%

c1cncc(-c2cccc(Nc3nccc(NC4CCCCC4)n3)c2)c1
remaining binding (PIK3CA; binding, competition with immobilised ligand; 10 µM): 100%

O=C(NCC1CCOCC1)c1n[nH]cc1NC(=O)c1c(F)cccc1F
remaining binding (PIK3CA E545K; binding, competition with immobilised ligand; 1 µM): 75%

O=C(NCCCN1CCOCC1)c1ccc(Nc2ncc(Cl)c(-c3ccc(Cl)s3)n2)cc1
remaining binding (PIK3CA H1047Y; binding, competition with immobilised ligand; 1 µM): 95%

COc1cnc(Nc2cccc(S(N)(=O)=O)c2)nc1N1CCN(c2ccccc2)CC1
remaining binding (PIK3CA I800L; binding, competition with immobilised ligand; 1 µM): 83%

CN1CC[C@H](c2c(O)cc(O)c3c(=O)cc(-c4ccccc4Cl)oc23)[C@H](O)C1
remaining binding (PIK3CA; cell-free assay, competition with immobilised ligand; 0.1 µM): 100%

CS(=O)(=O)NCC[C@H](NC(=O)c1cncc2c1cnn2-c1ccc(F)cc1)c1ccnc(S(C)(=O)=O)c1
remaining binding (PIK3CA; cell-free assay, competition with immobilised ligand; 1 µM): 83%

CN(C)c1nccc(-c2cnn3ncccc23)n1
remaining binding (PIK3CA E545A; binding; 1 µM): 100%

O=C(c1ccc(Nc2ncc(Cl)c(-c3ccc(Cl)s3)n2)cc1)N1CCC(N2CCCC2)CC1
remaining binding (PIK3CA; binding, competition with immobilised ligand; 1 µM): 100%

CCCOc1ccc([C@H]2[C@H](C(=O)O)[C@@H](c3ccc4c(c3)OCO4)CN2CC(=O)Nc2c(CC)cccc2CC)cc1
remaining binding (PIK3CA; cell-free assay, competition with immobilised ligand; 1 µM): 80%

CN(C)c1nccc(-c2cnc3ncccn23)n1
remaining binding (PIK3CA H1047Y; binding; 1 µM): 50%

Cc1c(-c2ccccc2)oc2c(C(=O)OCCN3CCCCC3)cccc2c1=O
remaining binding (PIK3CA; cell-free assay, competition with immobilised ligand; 10 µM): 100%

Cc1noc([C@H]2C[C@@H](c3ccc(C(F)(F)F)cc3)CN(C(=O)N3CCS(=O)(=O)C3)C2)n1
remaining binding (PIK3CA M1043I; cell-free assay, competition with immobilised ligand; 1 µM): 100%

CCN1CCN(Cc2ccc(C(=O)Nc3ccc(C)c(Oc4ccc5c(c4)CC(=O)N5)c3)cc2C(F)(F)F)CC1
remaining binding (PIK3CA E545A; binding, competition with immobilised ligand; 1 µM): 71%
